Source: ChEMBL document CHEMBL1129414, “Synthesis and cytotoxic and antitumor activity of esters in the 1,2-dihydroxy-1,2-dihydroacronycine series” (J Med Chem, 1996)

Assays:
[1] = tested on: P388; assay: Compound was tested for antitumor activity against P388 leukemia cells at the dose of 12.5 mg/kg ip.; type: functional, Mus musculus
[2] = tested on: L1210; assay: Compound was tested in vitro for cytotoxicity on L1210 leukemic cells by using MTT assay.; type: functional, cell-based; conditions: Mus musculus
Outline: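 L1210 cells were grown in RPMI 1640 with 10% fetal calf serum, 2 mM L-glutamine and 10 mM HEPES (pH 7.4). Cells were exposed for 48 h to nine serial drug dilutions in triplicate, and viability was read by MTT. IC50 is the concentration halving optical density versus untreated controls, given as mean ± SEM of at least 3 independent experiments.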

[3] = tested on: MC-38; assay: Compound was tested for antitumor activity against colon 38 adenocarcinoma cells at the dose of 6.25 mg/kg ip.; type: functional, Mus musculus
[4] = tested on: MC-38; assay: Compound was tested for antitumor activity against colon 38 adenocarcinoma cells at the dose of 12.5 mg/kg ip.; type: functional, Mus musculus
[5] = tested on: P388; assay: Compound was tested for antitumor activity against P388 leukemia cells at the dose of 50 mg/kg ip.; type: functional, Mus musculus
[6] = tested on: P388; assay: Compound was tested for antitumor activity against P388 leukemia cells at the dose of 12.5 mg/kg ip.; conditions: Mus musculus
[7] = tested on: P388; assay: Compound was tested for antitumor activity against P388 leukemia cells at the dose of 25 mg/kg ip.; type: functional, Mus musculus
[8] = tested on: P388; assay: Compound was tested for antitumor activity against P388 leukemia cells at the dose of 25 mg/kg iv.; type: functional, Mus musculus
[9] = tested on: P388; assay: Compound was tested for antitumor activity against P388 leukemia cells at the dose of 200 mg/kg ip.; type: functional, Mus musculus
[10] = tested on: MC-38; assay: Compound was tested for antitumor activity against colon 38 adenocarcinoma cells at the dose of 200 mg/kg ip.; type: functional, Mus musculus

Question: For COc1cc2c(c3c1c(=O)c1ccccc1n3C)[C@@H](O)[C@@H](OC(=O)c1ccccc1)C(C)(C)O2, which Activity [1] is on record?
Answer: Its Activity is 258%.

Question: What about the IC50 [2] of the same compound?
Answer: The IC50 was 7.1 µM.

Question: And the Activity [3]?
Answer: The Activity was 18%.

Question: What does the source list for COc1cc2c(c3c1c(=O)c1ccccc1n3C)[C@@H](OC(C)=O)[C@@H](OC(=O)c1ccccc1)C(C)(C)O2?
Answer: Activity [4]: 13%; Activity [5]: 201%; IC50 [2]: 5 µM

Question: COc1cc2c(c3c1c(=O)c1ccccc1n3C)[C@@H](O)[C@@H](O)C(C)(C)O2 was tested. Which IC50 [2] did it give?
Answer: Its IC50 is 80.6 µM.

Question: How did the IC50 [2] turn out when COc1cc2c(c3c1c(=O)c1ccccc1n3C)[C@@H](O)[C@@H](OC(C)=O)C(C)(C)O2 was run?
Answer: Its IC50 is 8.9 µM.

Question: For Cn1c2ccccc2c(=O)c2ccc3c(c21)[C@@H](O)[C@@H](O)C(C)(C)O3, which IC50 [2] is on record?
Answer: The IC50 was > 50 µM.

Question: Which IC50 [2] does the source give for Cn1c2ccccc2c(=O)c2ccc3c(c21)[C@H]1OC(=O)O[C@H]1C(C)(C)O3 here?
Answer: Its IC50 is > 50 µM.

Question: Which IC50 [2] does the source give for CC(=O)O[C@@H]1c2c(ccc3c(=O)c4ccccc4n(C)c23)OC(C)(C)[C@@H]1OC(C)=O here?
Answer: Its IC50 is > 50 µM.

Question: Which IC50 [2] does the source give for Cn1c2ccccc2c(=O)c2ccc3c(c21)C=CC(C)(C)O3 here?
Answer: Its IC50 is 29.7 µM.

Question: What does the source list for COc1cc2c(c3c1c(=O)c1ccccc1n3C)[C@H]1OC(=O)O[C@H]1C(C)(C)O2?
Answer: Activity [6]: 202%; IC50 [2]: 0.32 µM; Activity [3]: 68%

Question: How did the Activity [4] turn out when COc1cc2c(c3c1c(=O)c1ccccc1n3C)[C@@H](OC(C)=O)[C@@H](OC(C)=O)C(C)(C)O2 was run?
Answer: The Activity was 0%.

Question: And the Activity [7]?
Answer: The Activity was 289%.

Question: What about the IC50 [2] of the same compound?
Answer: The IC50 was 5.8 µM.

Question: And the Activity [8]?
Answer: Its Activity is 220%.

Question: How did the IC50 [2] turn out when COc1cc2c(c3c1c(=O)c1ccccc1n3C)C=CC(C)(C)O2 [ACRONINE] was run?
Answer: Its IC50 is 24.1 µM.

Question: And the Activity [9]?
Answer: The Activity was 125%.

Question: What about the Activity [10] of the same compound?
Answer: Its Activity is 4%.

Question: COc1cc2c(c3c1c(=O)c1ccccc1n3C)CCC(C)(C)O2 [DIHYDROACRONYCINE] was tested. Which IC50 [2] did it give?
Answer: Its IC50 is 34.3 µM.
